# SUMO1 PPI mod: modulators of SUMO1 protein-protein interactions, primary screen, biochemical, uHTS. Small ubiquitin-related modifier 1 (Homo sapiens), P63165. SUMO1 binding to a labelled peptide, TR-FRET, 1 h. inhibition, % at 20 µM. hit rate 0.33% among 360,000; in the data active = inhibition above about 37%
# Scp-1 inhibitor: Scp-1 phosphatase inhibitors, primary screen, biochemical, colorimetric, uHTS. inhibition, % at 20 µM. hit rate 0.88% among 340,000. Carboxy-terminal domain RNA polymerase II polypeptide A small phosphatase 1 (Homo …. Recombinant Scp1, phosphopeptide, malachite green phosphate absorbance;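 active = inhibition above about 50% at 20 µM, limit read from the data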;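 also: plate controls were DMSO wells with enzyme for no effect and wells lacking enzyme for full effect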
#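 Material – SCP-1 phosphatase catalytic domain, residues 76-261 · Buffer or medium – Acidic Tris acetate buffer with magnesium and detergent · Also added – Phospho 17-mer peptide substrate · Compound – single 20 µM dose, 1% DMSO · Times – 45 min room-temperature reaction, 5 min colour, 30 min stabiliser · Technique – Phosphate-binding colour reagent, absorbance read at 630 nm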
# HKDC1 inhibitor: HKDC1 hexokinase inhibitors, primary screen, biochemical, fluorescence, uHTS | Q2TB90 | recombinant HKDC1, G6PDH/diaphorase resazurin coupled fluorescence | inhibition, % at 20 µM | hit rate 0.16% among 340,000 | AID 493160, 2011;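 active = inhibition above about 35% when tested at 20 µM, limit read from the data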;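 also: plate controls were DMSO wells with enzyme for no effect and DMSO wells lacking enzyme for full effect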
#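 test system = in-house recombinant HK5 (HKDC1) enzyme | amount = HKDC1 at 5 µg/mL | control set = DMSO-enzyme wells negative, buffer-substituted wells positive | compound = one dose of 20 µM, 1% DMSO | schedule = reaction time 90 min, room temperature, protected from light | technique = resorufin fluorescence at 613 nm | reagent = glucose with 1 mM ATP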
# LMPTP block: LMPTP phosphatase inhibitors, primary screen, biochemical, fluorescence intensity, uHTS | hit rate 0.22% among 360,000 | inhibition, % at 20 µM | recombinant LMPTP-A, OMFP fluorogenic substrate | AID 651560, 2012 | Low molecular weight phosphotyrosine protein phosphatase (Homo sapiens), P24666;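 active = compounds that cut the enzyme signal by at least half of the control window in the single-dose screen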;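 also: plate controls were DMSO wells with enzyme plus substrate for no effect and substrate without enzyme for full effect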
#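 test system = LMPTP-A | amount = 0.625 nM LMPTP-A final | reagent = fluorogenic phosphatase substrate OMFP at 400 µM final | incubation = 50 min at room temperature | benchmarks = no-enzyme low control, uninhibited high control | medium = Bis-Tris pH 6.0, DTT, detergent | signal = fluorescence intensity of OMFP turnover product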
# DNMT1 block: human DNMT1 methyltransferase inhibitors, primary screen, biochemical, molecular beacon, fluorescence, HinP1I cleavage, uHTS | DNA (cytosine-5)-methyltransferase 1 (Homo sapiens), P26358 | inhibition (reported as % activation of signal), % at 10 µM | hit rate 0.83% among 360,000 | AID 588458, 2011; in the data active = inhibition above about 50%
# STEP inh: STEP phosphatase inhibitors, primary screen, biochemical, fluorescence intensity, uHTS. Tyrosine-protein phosphatase non-receptor type 5 (Homo sapiens), P54829. recombinant STEP, OMFP fluorogenic substrate. inhibition, % at 20 µM. hit rate 0.25% among 360,000. AID 588621, 2011;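 active = inhibition at 20 µM, scaled per plate between control wells, above about 37%, limit read from the data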;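 also: 0% = DMSO with enzyme and substrate and 100% = substrate only without enzyme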
#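 System: STEP (striatal-enriched tyrosine phosphatase) enzyme, cell-free; medium: Bis-Tris pH 6.0 buffer with DTT, detergent; dosing: 20 µM, 1% DMSO; times: reaction 20 min, ambient temperature; detection: fluorescence, 480/540 nm; read-out basis: normalized % inhibition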
# * marks the source's active call; other numbers are inactive results; . = no result shown. Only some compounds are listed: those with a hit (about 1.8% of all), similar ones and a draw of the others.
SMILES,SUMO1 PPI mod,Scp-1 inhibitor,HKDC1 inhibitor,LMPTP block,DNMT1 block,STEP inh
CCN=C1S/C(=C\c2ccc(-c3cccc(C(=O)O)c3)o2)C(=O)N1CC,-2,42,8,2,18,2
CCn1cc(C(=O)O)c(=O)c2cc(F)c(N3CCN(C(=S)NC(=O)c4ccccc4)CC3)cc21,8,-16,-5,66*,-3,0
O=C(Nc1ccccc1)Nc1nnc(-c2ccccc2)s1,1,1,-4,-2,20,0
O=C(COc1ccccc1C(=O)N/N=C\c1ccc(O)c(O)c1)N/N=C/c1ccc(O)c(O)c1,21,61*,19,11,4,-2
CN(C)c1ccc(C=c2c3ccccc3n3c2c2c([n+]3C)CCCC2)cc1,-87,7,7,53*,25,5
CCCCC(CC)C1OCC(C[N+]2(C)CCOCC2)O1 (centres undefined),0,31,-9,-1,3,0
Cc1cccc2cc3c(N)c(C#N)sc3nc12,-8,-8,8,3,-5,-4
Cn1c(=O)n(C)c2cc(NC(=O)CSc3nc4ccccc4c(=O)[nH]3)ccc21,9,-1,5,-1,1,0
COc1cc([C@H]2c3[nH]c4ccccc4c3C[C@H]3C(=O)N4[C@@H](c5cc(OC)c(OC)c(OC)c5)c5[nH]c6ccccc6c5C[C@H]4C(=O)N23)cc(OC)c1OC,13,0,-5,4,52*,-3
C=CCSc1nnc(NC(=O)CN2C(=O)NC3(CCCC3)C2=O)s1,2,0,-7,-1,1,0
COc1ccc(Nc2ncnc3ccccc23)cc1,2,-15,0,3,0,1
Cc1cc(C)c(C(=O)c2ccccc2)c(C)c1,3,-7,-4,0,4,2
Cc1cc(C)c(S(=O)(=O)c2ccccc2)c(OC(=O)c2c(F)cccc2F)n1,12,-11,-2,0,3,2
Cc1ccc(S(=O)(=O)/N=C2\C=C(Nc3ccc(O)cc3)C(=O)c3ccccc32)cc1,12,-10,34,9,53*,4
O=C(CN1C(=O)c2cccnc2Oc2ccc(Cl)cc21)N1CCCC1,10,-2,-6,-1,-1,0
O=C(O)CCN1C(=O)/C(=C/c2cn(-c3ccccc3)nc2-c2cccs2)SC1=S,-4,38,3,81*,17,74*
COC(=O)c1sc2nc(-c3ccco3)ccc2c1N,11,-4,6,4,-2,16
Cc1cc(N2CCCCC2)nc(-c2ccc(Br)cc2)n1,45*,-4,0,4,-4,0
Clc1nssc1=Nc1nncs1,-9,2,-8,33,-17,20
CCc1ccccc1Nc1nn2c(=O)c3ccc(C(=O)NCc4ccccn4)cc3nc2s1,39*,-14,4,1,-5,0
Cc1ccc2c(c1C)NC(C(=O)O)C1CC=CC21 (centres undefined),86*,80*,38*,63*,103*,20
CCOc1cccc(CNc2ccc(O)cc2)c1OCc1ccccc1Cl,44*,-8,14,22,-46,-6
CCN(CC)C(=O)Cn1cc(C(=O)C(=O)Nc2ccc3c(c2)OCO3)c2ccccc21,-17,.,.,0,1,-1
CN1C(=O)S/C(=C/c2ccc(OCc3cccc(C(=O)O)c3)cc2)C1=O,-14,52*,2,4,1,2
CCC(C(=O)OCC(=O)Nc1ccc2[nH]c(=O)[nH]c2c1)c1ccccc1 (centres undefined),43*,-6,-3,0,3,-1
SMILES,SUMO1 PPI mod,Scp-1 inhibitor,HKDC1 inhibitor,LMPTP block,DNMT1 block,STEP inh
CC1(C(=O)Nc2ccc(Cl)cc2)Cc2c(-c3ccc(C(N)=O)cc3)ccnc2O1 (centres undefined),4,.,.,-1,0,-1
Cc1ccc(CNc2ccc(O)cc2)cc1,68*,-7,18,18,-6,8
Cc1cc(N2CCN(c3ccc([N+](=O)[O-])c4cccnc34)CC2)c2ccccc2n1,5,-13,-8,97*,-31,11
O=C(CCCCn1c(=O)[nH]c2ccsc2c1=O)NCc1ccc2c(c1)OCO2,-2,-12,-4,1,-1,-1
O=c1[nH][nH]c2c1C(C1CCCCC1)OC(C1CCCCC1)C2 (centres undefined),9,.,.,1,.,.
CCn1cc(C(=O)O)c(=O)c2cnc(N3CCN(C(=S)NC(=O)c4ccccc4)CC3)nc21,12,-8,2,56*,-5,2
COc1cc(/C=C2\SC(N)=NC2=O)ccc1OCC(=O)Nc1ccc(C)cc1,6,6,2,0,54*,-2
Fc1cccc(Cc2c(C3CCCCC3)nc3ccc(Br)cn23)c1,3,.,.,1,9,-3
COC(=O)[C@@]12C[C@@H](CC(=O)NCC34CC5CC(CC(C5)C3)C4)C(=O)N(CCc3ccc(OC)c(OC)c3)C1=CCC(C)(C)C2,5,.,.,9,.,.
CC(=O)Nc1ccc(OC(=O)c2c(-c3ccccc3Cl)noc2C)cc1,37*,-7,-10,-1,-4,-1
O=C(NCc1cc(C(F)(F)F)ccc1Cl)c1cccc2c1C(=O)c1ccc(N3CCC(N4CCCCC4)CC3)cc1S2(=O)=O,64*,.,.,21,7,1
CC1(C(=O)NS(=O)(=O)C2CC2)CCCN(C(=O)c2cccc(OC(F)(F)F)c2)C1 (centres undefined),2,.,.,0,6,-1
O=C(CN1CCN(S(=O)(=O)c2ccc(Cl)cc2)CC1)c1ccc(O)c(O)c1,-1,7,-3,59*,3,2
CCOC(=O)N1CCC(NC(=O)C(NS(=O)(=O)c2cccc3nsnc23)c2ccccc2)CC1 (centres undefined),46*,-6,2,-1,1,1
CC(=O)Nc1cccc(Nc2cc(C)nn2C)c1,2,.,.,-2,2,1
CCCCn1nnnc1C1(C)CCC(=O)N1Cc1cccnc1 (centres undefined),6,.,.,0,.,.
CCCCCCCCCCCC1=C(O)C(=O)C=C(O)C1=O,11,34,-10,71*,31,12
